Compound activity: PubChem BioAssay, several laboratories
Sampled rows, rich in hits. Any-hit rate of the full collection: about 3.1%.
A1 inh = inhibitors of the anti-apoptotic protein A1, read as caspase activation. MEF A1-2A-BIM cells, Caspase-Glo 3/7 luminescence, 3 h; percent of clofoctol response, vehicle zero. caspase activation, % (test concentration not listed). 330,000 compounds, 0.066% hits;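 active = over half of replicate activation scores above 10%, or exactly half above 10 with the replicate mean above 10; inconclusive = replicate mean below 10 yet half the replicates above 10; inactive = over half of replicates below 10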
H9c2 TAG inh = inhibitors of triacylglycerol accumulation; inhibition, % at 12.5 µM; H9c2 cells, Nile Red lipid (TAG) fluorescence; cells loaded with 200 µM oleic acid; 230,000 compounds, 0.66% hits;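 active = pattern-corrected inhibition of lipid staining of at least 50% with the nuclear-stain viability signal not falling by more than 50%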;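 also: 0% = DMSO wells and 100% = triacsin C control wells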
Calb FLC = C. albicans growth modulation with fluconazole; C. albicans CaCi-2 + fluconazole, Alamar Blue growth, 48 h; growth inhibition, % (test concentration not listed); 300,000 compounds, 0.57% hits;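 active = growth inhibition above about 58% in most replicates, limit read from the data, passing the limit was not always enough; inconclusive = exactly half the replicates above a set limit; inactive = most replicates below a set limit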;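 also: all wells also contain fluconazole at 8 µg/ml as a sub-toxic cotreatment; 0% = median of DMSO wells and 100% = median of geldanamycin control wells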
Beta apoptosis = beta cell apoptosis inhibition; INS-1E cytokine-induced death, ATP luminescence, 48 h; percent of positive-control rescue, neutral wells zero; protection from apoptosis, % (no concentration beside the values); 300,000 compounds, 0.8% hits; AID 435005;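 active = Every replicate reaches about 75%, or at least half do and their mean reaches it too, limit read from the data; inconclusive = At least half of replicates reach the limit but their mean does not; inactive = Under half of replicates reach the limit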;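 also: 0% = cytokine-treated negative control wells and 100% = positive control rescue; higher means more ATP so stronger rescue from cytokine killing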
T cruzi repl = blocks replication of Trypanosoma cruzi | T. cruzi beta-gal in NIH3T3, luminescence, 90 h | inhibition, % (test concentration not listed) | 300,000 compounds, 1.4% hits | AID 1885;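 active = mean inhibition across valid replicates above about 55%, limit read from the data; inconclusive = mean below that limit but half or more replicates reach it; inactive = mean below it, under half of replicates reach it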;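 also: signal also drops with host cell toxicity which is not excluded here; 0% = plate median of DMSO wells and 100% = zero luminescence signal; higher percent means less beta-gal luminescence so fewer parasites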
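System: mouse NIH/3T3 fibroblasts infected with β-gal-expressing T. cruzi Tulahuen C4 / Input: NIH/3T3 cells, 5,000 per well / Buffer or medium: Low-serum DMEM with 2% FBS / Probe or stimulus: 5000 reporter trypomastigotes per well / Schedule: ≥90 h infection period, 3 h prior cell attachment / Measured by: GalScreen luminescence, 60 min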
CSC inhib = cancer stem cell inhibition | 300,000 compounds, 1.1% hits | cancer stem cell-like cells viability, luminescence | AID 2717 | inhibition, % at 7.5 µM; in the data active = inhibition above about 75%; inconclusive = no clear call, values can overlap the other calls; tested in HMLE shEcad cells
The depositor's hits bear a star; ? = inconclusive; / = no result shown.

SMILES	A1 inh	H9c2 TAG inh	Calb FLC	Beta apoptosis	T cruzi repl	CSC inhib
O=C(CCN1CCN(C/C=C/c2ccccc2)CC1)Nc1ccccc1	-0.3	4.2	3.3	-1.5	56.2*	7.7
O=C(Nc1cccc(Cl)c1)Nc1nnc(-c2ccncc2)s1	-0.1	/	-21.9	99.6*	6.3	65.2
O=c1c2ccccc2nc(/C=C/c2ccc(Br)cc2)n1CCO	-0.2	8.8	0.7	0.9	-12.7	77.5*
Nc1ncc(Br)cc1S(=O)(=O)NCCC(=O)NCCc1ccc(Cl)cc1	-1.7	/	-3.4	-7.8	40.6	10.9
CNC(=O)/C(C#N)=C/c1c(N2CCCCCC2)nc2c(C)cccn2c1=O	0.3	/	21.2	-1.1	-7.5	-7.0
CCCOc1ccc(-c2nc(N3CCN(CC)CC3)c3ccccc3n2)cc1	-0.2	/	9.3	6.6	34.3	88.2*
COc1cc(C2c3cc4c(cc3C(O)C3COCC23)OCO4)cc(OC)c1OC (stereo not given)	/	25.5	/	/	/	/
CC(=O)Nc1ccc(Nc2cc(C(C)C)nc3c(-c4ccccc4)c(C)nn23)cc1	-0.7	6.6	10.7	/	67.6*	84.1*
Cc1cc(NCc2ccccn2)n2ncc(-c3ccc(Cl)cc3)c2n1	0.0	37.7	7.9	59.7	-3.4	58.7
COc1ccc(CN2CCNC(=O)C2CC(=O)NCC2CCOCC2)cc1C (stereo not given)	/	/	2.2	/	-6.9	/
COc1ccccc1/C=C/C(=O)Nc1nc(N)n(-c2ccccc2)n1	0.9	-0.6	-3.1	-3.9	0.2	4.6
COCCN(CC(=O)Nc1cccc(C)c1C)C(=O)Cc1ccsc1	0.1	-30.9	/	-0.5	/	-10.7
Clc1ccc(C[n+]2cc(-c3ccccc3)n3c2CCCCC3)c(Cl)c1	0.0	-11.5	?	47.7	55.1*	0.9
CN1Cc2cccc3c2C(Cc2ccccc2S3)C1 (stereo not given)	0.5	-8.8	-18.5	-11.4	58.4*	-10.5
CC(C)c1cccc(OCCCCN(C)C)c1	0.8	-8.0	1.2	/	65.0*	-0.6
O=C(Nc1cccc(C(F)(F)F)c1)C1CCN(S(=O)(=O)c2ccc(N3CCCC3=O)cc2)CC1	0.9	/	12.3	40.4	34.1	10.1
O=C1NC(Cc2ccc(O)cc2)c2nc3cc(F)c(F)cc3c(=O)n2-c2cc3ccccc3cc21 (stereo not given)	/	12.1	/	/	/	/
CN1CC(=O)N(CC(=O)Nc2ccc(N3CCOCC3)cc2)C1=O	/	2.7	/	/	/	/
C=CCNC(=S)N/N=C/c1ccc(OCc2ccccc2Cl)cc1	0.4	/	10.7	6.3	64.9*	/
COc1ccc(Cc2nnc(N/N=C/c3ccc(O)cc3O)[nH]c2=O)cc1OC	0.1	/	-2.9	35.7	-13.6	90.7*
Clc1ccc(-c2c[n+](Cc3ccc(Br)cc3)c3n2CCCCC3)cc1	0.5	0.7	106.4*	48.4	51.8	5.6
Cc1cc(C(=O)COc2ccc(C#N)cc2)c(C)n1CC1CCCO1 (stereo not given)	-0.5	-7.4	/	1.6	/	-17.2
O=C1C=C(N2CCCCC2)c2ccccc2C1=O	0.1	125.3	-18.0	117.0*	2.5	97.4*
CCC(Sc1nc(C)cc(C)n1)C(=O)NC1=NN=C(c2ccc(C)cc2)CS1 (stereo not given)	-0.5	/	-6.1	127.0*	53.4	44.6
O=C(N/N=C\c1c(O)ccc2ccccc12)c1cncc(Br)c1	-0.3	/	82.5*	87.5*	65.4*	98.2*
SMILES	A1 inh	H9c2 TAG inh	Calb FLC	Beta apoptosis	T cruzi repl	CSC inhib
O=c1c2ccccc2nc(-c2ccc(Cl)cc2Cl)n1O	0.1	-8.0	83.8*	-3.0	3.4	22.7
CC1(C)CC(N2CCN(c3ccccc3)CC2)=CC(=[N+]2CCCC2)C1	-0.2	/	93.9*	97.2*	67.6*	58.7
CCCNC(=O)Cn1sc2nc(C)cc(C)c2c1=O	0.1	18.9	-7.1	-0.7	56.3*	31.0
Cc1cccc(N2CCN(S(=O)(=O)c3ccc(Cl)nc3)CC2C)c1 (stereo not given)	2.2	-22.9	/	-6.8	/	-7.5
COc1ccc(C(=O)CSc2nc(C(C)(C)C)nc3ccccc23)cc1	-0.1	-166.6	0.1	4.0	23.0	21.0
COc1ccc(-n2cc(-c3ccc(C)cc3)[n+]3c2SCC3)cc1	0.1	/	107.0*	113.3*	58.7*	24.6
COc1ccc(C2C(Oc3ccccc3)C(=O)N2c2cc(C)ccc2C)cc1OC (stereo not given)	-0.1	/	31.3	2.5	59.5*	10.9
Cc1ccc(S(=O)(=O)c2c(C)nn(C(C)(C)C)c2OC(=O)c2ccco2)cc1	0.2	-2.1	31.5	-1.7	-38.5	-0.7
O=C(CN(C1CC1)S(=O)(=O)c1ccc(S(=O)(=O)N2CCCCCC2)cc1)Nc1ccccc1	0.2	25.4	6.1	5.6	10.8	1.1
COc1ccc(NC(=O)CN(C)C(=O)CCNS(=O)(=O)c2ccc(Br)cc2)cc1	-0.1	-12.1	4.4	0.0	1.6	/
COc1ccc(CC2(CO)CCN(CC3=Cc4cc(Cl)ccc4OC3)CC2)cc1	-0.6	-15.7	9.7	115.3*	65.6*	-1.6
Cc1ccc2ccc(C(Nc3cccc(C(F)(F)F)c3)c3cccnc3)c(O)c2n1 (stereo not given)	0.9	-3.5	-0.5	5.3	47.9	4.4
COc1ccc(OC)c(NC(=O)COC(=O)CN2C(=O)NC3(CCCC3)C2=O)c1	-0.3	7.5	/	-8.4	/	/
O=c1cc(N=Nc2ccc(Cl)cc2)[nH]c(=O)[nH]1	-0.6	/	18.6	10.0	34.6	116.5*
N#CC1(NC(=O)COC(=O)c2nc(Cl)c(Cl)c(N)c2Cl)CCCCC1	0.4	-1.0	-5.2	2.5	-6.4	0.5
Cc1cc(-c2ccccc2)nc(N/N=C/c2ccc(O)cc2)n1	/	11.3	/	/	/	/
O=c1c2c3c(sc2n(CCN2CCCCC2)c(=O)n1Cc1ccco1)CCCCC3	0.1	/	5.1	93.4*	62.8*	-2.7
CC(C)(C)c1ccc(S(=O)(=O)NC(=O)C2(C)CCN2C(=O)C2(c3ccc(Cl)cc3)CC2)cc1 (stereo not given)	/	3.3	/	/	/	/
Cc1cccc(NC(=O)COC(=O)CN2C(=O)C3CCCCC3C2=O)c1C (stereo not given)	/	-5.9	/	/	/	/
COc1ccc2c(c1)C=C(CN1CCC(CO)(CCc3ccccc3)CC1)CO2	0.3	-13.2	14.0	-3.6	44.8	1.7
C[C@@H]1COC(=O)[C@@H](CC(=O)OC(C)(C)C)C/C=C\C[C@@H](CC(=O)N[C@H](CO)Cc2ccccc2)C(=O)N1	0.4	-9.8	/	0.4	/	-19.9
